Results from ChEMBL document CHEMBL4699552, “Paecilosetin Derivatives as Potent Antimicrobial Agents from Isaria farinosa” (J Nat Prod, 2020).

Experiments:
Staphylococcus aureus [1] = assay: Antimicrobial activity against methicillin-sensitive Staphylococcus aureus ATCC 29213 assessed as reduction in microbial growth after 24 hrs by microdilution method; type: functional
Summary of the method: (§1)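 Bacterial MICs by CLSI M7 broth microdilution on ATCC strains. Concentrations ran from 256 to 0.5 µg/mL, with 24 h incubation at 35 °C. MIC is the lowest concentration with no visible growth. Duplicate assays.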

Staphylococcus aureus [2] = assay: Antimicrobial activity against methicillin-resistant Staphylococcus aureus ATCC 33591 assessed as reduction in microbial growth after 24 hrs by microdilution method; type: functional
Summary of the method: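 Broth microdilution per CLSI M7; test range 256 to 0.5 µg/mL; plates incubated at 35 °C and read at 24 h for bacteria; MIC taken as lowest concentration preventing visible growth in the wells; run in duplicate.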

Trichophyton rubrum = assay: Antifungal activity against Trichophyton rubrum SNB-TR1 assessed as reduction in microbial growth after 5 days by microdilution method; type: functional; settings: SNB-TR1, 120 h, time 5 day
Summary of the method: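 CLSI M38 broth microdilution on a clinical dermatophyte isolate. Serial dilutions from 256 to 0.5 µg/mL, incubated at 35 °C and read after 5 days. MIC is the lowest concentration preventing visible growth. Run in duplicate.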

Escherichia coli = assay: Antimicrobial activity against Escherichia coli ATCC 25922 assessed as reduction in microbial growth after 24 hrs by microdilution method; type: functional; summary of the method: as §1
Candida albicans [3] = assay: Antifungal activity against Candida albicans ATCC 10231 assessed as reduction in microbial growth after 48 h by microdilution method; settings: ATCC 10231, 48 h
MRC5 = assay: Cytotoxicity against human MRC5 cells assessed as reduction in cell viability after 72 hrs by CellTiter Glo assay; type: cell-based; settings: MRC5, 72 h
Summary of the method: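 Lung fibroblasts from ATCC, grown in DMEM with 10% FCS and 1% glutamine at 37 °C under 5% CO2, were seeded at 3 × 10^3 cells/well. After 24 h they were dosed at 10 final concentrations by serial dilution in medium, with vehicle controls. After 72 h, viability was read by CellTiter Glo luminescence (15 min). Triplicate runs; IC50 from four- or five-parameter logistic fits.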

Candida albicans [4] = assay: Antifungal activity against Candida albicans ATCC 10231 assessed as reduction in microbial growth after 5 days by microdilution method; type: functional; settings: ATCC 10231, 120 h, time 5 day

Row | Molecule | MIC (Staphylococcus aureus [1]) [µg/mL] | MIC (Staphylococcus aureus [2]) [µg/mL] | MIC (Trichophyton rubrum) [µg/mL] | MIC (Escherichia coli) [µg/mL] | MIC (Candida albicans [3]) [µg/mL] | IC50 (MRC5) [µM] | MIC (Candida albicans [4]) [µg/mL]
1 | C/C=C/[C@@H]1C=C[C@@H]2C[C@H](CO)CC[C@H]2[C@]1(C)/C(O)=C1\C(=O)N[C@@H]([C@@H](C)O)C1=O | > 256 | > 256 | > 256 | > 256 | > 256 | – | –
2 | C/C=C/[C@@H]1C=C[C@@H]2C[C@H](CO)CC[C@H]2[C@]1(C)/C(O)=C1\C(=O)N[C@@H]([C@H](C)O)C1=O | > 256 | > 256 | > 256 | 256 | > 256 | – | –
3 | Cc1onc(-c2ccccc2)c1C(=O)N[C@@H]1C(=O)N2[C@@H]1SC(C)(C)[C@@H]2C(=O)O [OXACILLIN] | 0.25 | – | – | – | – | – | –
4 | C/C=C/[C@@H]1C=C[C@@H]2C[C@H](C)CC[C@H]2[C@]1(C)/C(O)=C1\C(=O)N[C@@H]([C@@H](C)O)C1=O | 8 | 16 | 64 | > 256 | 128 | 50.3 | –
5 | C/C=C1\NC(=O)C(C(=O)[C@@]2(C)[C@@H]3CC[C@@H](C)C[C@H]3C=C[C@H]2/C=C/C)=C1O | 2 | 1 | 32 | > 256 | 32 | 24.2 | –
6 | C/C=C/[C@@H]1C=C[C@@H]2C[C@H](C)CC[C@H]2[C@]1(C)/C(O)=C1\C(=O)N[C@@H]([C@H](C)O)C1=O | 2 | 2 | 32 | > 256 | 16 | 40 | –
7 | OC(Cn1cncn1)(Cn1cncn1)c1ccc(F)cc1F [FLUCONAZOLE] | – | – | 4 | – | – | – | 1
8 | GENTAMICIN | – | – | – | 8 | – | – | –
9 | C/C=C1\NC(=O)C(C(=O)[C@@]2(C)[C@@H]3CC[C@@H](CO)C[C@H]3C=C[C@H]2/C=C/C)=C1O | 64 | 128 | > 256 | > 256 | > 256 | 106 | –
